From ChEMBL document CHEMBL1123363, “(5-Amino-1,3-dimethyl-1H-pyrazol-4-yl)(2-fluorophenyl)methanones . A series of novel potential antipsychotic agents” (J Med Chem, 1986) come the findings set out here.

Assay [1] concerns the target T1, Serotonin 2 (5-HT2) receptor (Rattus norvegicus, UniProt P30994+P08909+P14842). Nature of the assay: Binding affinity towards 5-hydroxytryptamine 2 receptor using [3H]- spiroperidol. Format: protein assay. The procedure, abridged:
(§1)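 Serotonin-2 sites in rat cerebral cortex membranes (male Long-Evans, 150–250 g) with [3H]spiroperidol at 0.2 nM final. (+)-Butaclamol at 1.0 μM final was the reference. IC50 from four or five concentrations by nonlinear curve fitting.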

Assay [2] addresses GABA-A receptor; anion channel. Nature of the assay: Displacement of [3H]-GABA from rat brain Gamma-aminobutyric acid receptor. The procedure, abridged:
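GABA binding in membranes of rat whole brain minus cerebellum and brain stem (male Long-Evans, 150–250 g), using [3H]-GABA at 25 nM final. GABA at 1 mM final was the reference. IC50 from four or five concentrations by nonlinear curve fitting.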

Assay [3] deals with Rattus norvegicus. The experiment in a line: Compound was tested for serum prolactin assay method in rats at 1 mg/kg dose after peroral administration. Format: functional. The following applies: route oral. The procedure, abridged: (§2)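 Seven-week-old male Sprague–Dawley rats, five per group, were dosed orally and killed by decapitation 1 h later. Serum prolactin from trunk blood was measured by radioimmunoassay with [125I]-PRL and expressed as % of control (mean ± SEM).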

The subject of assay [4] is Rattus norvegicus. The experiment in a line: Compound was tested for serum prolactin assay method in rats at 10 mg/kg dose after peroral administration. The following applies: route oral. Format: functional. The procedure, abridged: as §2
The subject of assay [5] is Rattus norvegicus. The experiment in a line: Inhibition of conditional avoidance in rats after peroral administration. Format: functional. The following applies: po. The procedure, abridged: (§3)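 Fasted male Wistar rats (150–250 g) were trained to jump to a platform at a buzzer to avoid grid shock (1.1 mA/s). After oral dosing they were tested every 20 min for 6 h over 19 trials, 10 rats per dose, each rat used once. Peak effect was the mean of the four consecutive trials with the largest effect, computed from response latency. ED50 read graphically from at least three doses.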

Assay [6] concerns Rattus norvegicus. The experiment in a line: Compound was tested for its antagonized affect on the accumulation of the brain dopamine induced by butyrolactone (GBL) at 25 mg/kg after intraperitoneal administration. On the set-up: scale not given: the % may be the effect or the level left. Format: functional. The procedure, abridged:
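Rats received test compound ip 30 min before γ-butyrolactone (750 mg/kg ip) and were killed 1 h after GBL. Dopamine in brain minus brain stem and cerebellum (four to six rats) was measured spectrofluorometrically and expressed as % of the GBL-treated group.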

Assay [7] concerns Rattus norvegicus. Nature of the assay: Compound was tested for its affect on the accumulation of the dopamine metabolite homovanillic acid (HAV) in the rat striatum at 8 mg/kg dose after peroral administration. Format: functional. The following applies: route oral. A digest of the protocol: (§4)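 Male Long–Evans rats were dosed orally and decapitated 2 h later. Striatal HVA was isolated on Sephadex G-10 and measured spectrofluorometrically, expressed as % control ± SEM.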

Assay [8] relates to Rattus norvegicus. The experiment in a line: Compound was tested for its affect on the accumulation of the dopamine metabolite homovanillic acid (HAV) in the rat striatum at 83 mg/kg dose after peroral administration. Format: functional. The following applies: route oral. The procedure, abridged:
as §4

Assay [9] addresses T2, Serotonin 1 (5-HT1) receptor (Rattus norvegicus, UniProt P28564+P30940+P19327+P28565). The experiment in a line: Binding affinity against the serotonin-1 receptor using [3H]- 5-HT. Format: protein assay. A digest of the protocol: (§5)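 Serotonin-1 binding in rat cortex membranes (male Long-Evans, 150–250 g) with [3H]-5-HT at 2.0 nM final. (+)-Butaclamol at 1 μM final was the reference. IC50 from four or five concentrations by nonlinear curve fit.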

The target of a further assay is T3, Adenosine receptor A1 (Rattus norvegicus, UniProt P25099).
T3 sequence (P25099 whole entry): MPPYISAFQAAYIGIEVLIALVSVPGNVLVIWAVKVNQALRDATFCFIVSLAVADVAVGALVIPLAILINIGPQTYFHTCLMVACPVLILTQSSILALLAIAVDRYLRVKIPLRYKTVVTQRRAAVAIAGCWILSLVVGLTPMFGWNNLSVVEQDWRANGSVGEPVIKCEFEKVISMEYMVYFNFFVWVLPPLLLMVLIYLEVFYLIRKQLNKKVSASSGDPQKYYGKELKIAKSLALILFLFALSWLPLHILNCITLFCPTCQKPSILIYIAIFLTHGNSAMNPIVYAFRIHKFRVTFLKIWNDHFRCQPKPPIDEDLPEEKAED
The experiment in a line: Binding affinity towards rat brain adenosine A1 receptor using [3H]- CHA. The procedure, abridged:
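Adenosine A1 binding in membranes of rat whole brain minus brain stem and cerebellum (male Long-Evans, 150–250 g), using [3H]-CHA at 1.0 nM final. Theophylline at 1 mM final was the reference. IC50 from four or five concentrations by nonlinear fit.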

Assay [10] has as its target Beta-1 adrenergic receptor (Rattus norvegicus, UniProt P18090). The experiment in a line: Binding affinity against beta-1 adrenergic receptor in rat brain using [3H]DHA. Format: tissue-based. The procedure, abridged:
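β1 sites in rat cerebral cortex membranes (male Long-Evans, 150–250 g) with [3H]dihydroalprenolol at 0.5 nM final. (-)-Alprenolol at 1 μM final defined the reference. IC50 from four or five concentrations by nonlinear curve fit.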

Assay [11] concerns the target Beta-2 adrenergic receptor (Rattus norvegicus, UniProt P10608). Nature of the assay: Binding affinity against beta-2 adrenergic receptor in rat brain using [3H]DHA. Format: tissue-based. The procedure, abridged:
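β2 binding on rat cerebellum membranes (male Long–Evans rats, 150–250 g) with [3H]dihydroalprenolol, 0.5 nM final. Nonspecific binding defined with (-)-alprenolol, 1 μM final. IC50 from four or five concentrations by nonlinear curve fit.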

Assay [12] concerns the target Dopamine receptor (Rattus norvegicus) (UniProt P25115+P19020+P30729+P18901+P61169). The experiment in a line: Compound was tested for its effect on norepinephrine turnover in rat at dose of 10+/-250 mg/kg. Format: functional, organism-based. The following applies: in the assay text read “64+/-250 mg/kg” for “10+/-250 mg/kg”. A digest of the protocol:
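Male Long-Evans rats were given vehicle or agent ip 30 min before α-methyl-p-tyrosine (250 mg/kg) and killed 4 h after it. Brain NE and DA were isolated on Sephadex G-10 and measured spectrofluorometrically. Values are percent of vehicle-treated, with at least five determinations per value.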

Assay [13] relates to Rattus norvegicus. Nature of the assay: Compound was tested for its effect on Dopamine turnover in rat at dose of 64 mg/kg ip. Format: functional. The following applies: route intraperitoneal. A digest of the protocol:
(§6)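 Rats were given compound or vehicle ip 30 min before α-methyl-p-tyrosine (250 mg/kg ip) and killed 4 h later. Brain NE and DA were measured spectrofluorometrically, with at least five determinations per value, and expressed as % of vehicle-treated levels ± SEM.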

The subject of assay [14] is Rattus norvegicus. Nature of the assay: Compound was tested for its effect on norepinephrine turnover in rat at dose of 64 mg/kg ip. Format: functional. The following applies: route intraperitoneal. The procedure, abridged:
as §6

In assay [15] the test system is Rattus norvegicus. The experiment in a line: Suppression of conditional avoidance after peroral administration. The following applies: po. Format: functional. A digest of the protocol: as §3
Assay [16] deals with T2, Serotonin 1 (5-HT1) receptor. Nature of the assay: Binding affinity against serotonin-1 receptor in rat brain using [3H]5-HT. Format: tissue-based. The procedure, abridged: as §5
The target in assay [17] is T1, Serotonin 2 (5-HT2) receptor. The experiment in a line: Binding affinity towards 5-hydroxytryptamine 2 receptor in rat brain using [3H]spiroperidol. Format: tissue-based. The procedure, abridged: as §1
For assay [18], the target named is Muscarinic acetylcholine receptor. The experiment in a line: Binding affinity against muscarinic receptor in rat brain using [3H]- QNB. Format: tissue-based. The procedure, abridged: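 Muscarinic sites in rat brain stem membranes (male Long-Evans, 150–250 g), labelled with [3H]quinuclidinyl benzilate at 0.03 nM final. Oxotremorine at 100 μM final served as the reference displacer. IC50 from four or five concentrations by nonlinear curve fitting.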

The species entered for assay [19] is Rattus norvegicus. Nature of the assay: Compound was tested for its potential to produce clonic seizures in rats; + indicates compound is causing seizures. Format: functional, organism-based. The procedure, abridged: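 Any sign of seizure marked the compound as seizure-causing; the outcome was not quantified.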
The species entered for assay [20] is Rattus norvegicus. Nature of the assay: Effective dose required for inhibition of Sidman avoidance in rats. Format: functional. A digest of the protocol: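 Mature male Long–Evans rats, trained on a modified Sidman avoidance schedule in lever-equipped operant chambers, were dosed orally and tested in 6-h sessions. Inhibition was expressed as % of each animal's own nondrug responding. At least three doses were given to four animals, with sessions at least 1 week apart. ED50 from nonlinear regression of dose–effect.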

Active and inactive are the calls of the source. No cut-off for these calls is given here.

Beta-2 adrenergic receptor, sequence (P10608 whole entry): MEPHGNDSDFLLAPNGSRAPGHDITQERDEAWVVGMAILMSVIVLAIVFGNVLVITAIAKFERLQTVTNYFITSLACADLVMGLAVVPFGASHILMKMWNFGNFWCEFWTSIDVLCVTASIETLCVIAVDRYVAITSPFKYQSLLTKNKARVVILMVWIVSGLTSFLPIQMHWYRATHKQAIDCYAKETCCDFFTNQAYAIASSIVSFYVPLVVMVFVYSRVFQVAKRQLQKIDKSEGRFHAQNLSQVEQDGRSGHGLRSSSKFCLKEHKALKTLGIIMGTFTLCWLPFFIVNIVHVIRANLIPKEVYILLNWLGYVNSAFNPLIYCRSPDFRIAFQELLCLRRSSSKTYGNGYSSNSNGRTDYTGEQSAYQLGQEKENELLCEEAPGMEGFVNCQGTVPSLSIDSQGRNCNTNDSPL
Beta-1 adrenergic receptor, sequence (P18090 whole entry): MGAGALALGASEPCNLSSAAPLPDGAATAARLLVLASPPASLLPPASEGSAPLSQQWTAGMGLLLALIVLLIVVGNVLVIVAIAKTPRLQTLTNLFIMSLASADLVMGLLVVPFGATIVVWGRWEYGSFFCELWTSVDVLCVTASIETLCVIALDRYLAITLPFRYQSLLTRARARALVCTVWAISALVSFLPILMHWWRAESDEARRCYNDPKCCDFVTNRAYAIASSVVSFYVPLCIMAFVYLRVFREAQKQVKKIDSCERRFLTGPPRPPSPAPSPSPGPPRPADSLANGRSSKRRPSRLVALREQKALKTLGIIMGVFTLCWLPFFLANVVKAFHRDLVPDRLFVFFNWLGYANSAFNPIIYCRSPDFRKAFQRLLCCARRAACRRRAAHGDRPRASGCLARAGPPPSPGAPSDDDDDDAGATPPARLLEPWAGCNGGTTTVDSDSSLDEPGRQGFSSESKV

`CCN(CC)CC(=O)Nc1c(C(=O)c2ccccc2F)c(C)nn1C`: the IC50 in [1], in assay [2] and in assay [9] was greater than 10 µM throughout. For the same molecule, the Control in the assay with Rattus norvegicus [3] stood at 87.4%; with Rattus norvegicus [4] it was 52.9%; with Rattus norvegicus [6], 85.5%; in the assay with Rattus norvegicus [7], 131.9%; in the assay on Rattus norvegicus [8], 102.1%. For the same molecule, the 50% effect level with Rattus norvegicus [5] (ED50) was put at a dose of 18 mg/kg.
With `Cc1nn(C)c(NC(=O)CNCCCN2CCCCC2C)c1C(=O)c1ccccc1F` (stereo unspecified), the IC50 (on Adenosine receptor A1; in assay [10]; in assay [11]; in assay [16]; in assay [17]) was greater than 10 µM each time. The Control in assay [12] was found to be 53.7%; with Rattus norvegicus [13], 96.6%; with Rattus norvegicus [14], 102.8%. The 50% effective dose (ED50) (usually the midpoint of the dose-response relation) in the assay with Rattus norvegicus [15] stood at 43 mg/kg.
For the molecule `Cc1nn(C)c(N)c1C(=O)c1ccccc1F`, in [18], the IC50 (commonly the point on the concentration scale where inhibition reaches its midpoint) is greater than 10 µM. Also, the Clonic seizures result in the assay filed under Rattus norvegicus [19] is “Active”. For the same molecule, in the assay filed under Rattus norvegicus [20], the ED50 turned out to be 20 mg/kg.
